Screening results: PubChem, The Scripps Research Institute Molecular Screening Center
OX1R antag-1 = blocks the human orexin 1 receptor. OX1R-expressing cells, FRET antagonist read-out. inhibition, % at 6.6 µM. 330,000 compounds, 1.8% hits. AID 485270; in the data active = inhibition mostly above about 38%, no sharp cut-off; inactive = mostly below about 40%;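 also: 0% = agonist challenge alone and 100% = reference antagonist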
GPR7 antag = human neuropeptides B/W receptor 1 antagonism | GPR7-expressing cells, fluorescence antagonist assay | P48145 | inhibition, % at 4.4 µM | AID 1861 | 290,000 compounds, 1.1% hits; in the data active = inhibition above about 16%, passing the limit was not always enough;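 also: cells stimulated with the agonist NPW; 0% = agonist with vehicle and 100% = vehicle without agonist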
Target sequence (P48145 whole entry, looked up): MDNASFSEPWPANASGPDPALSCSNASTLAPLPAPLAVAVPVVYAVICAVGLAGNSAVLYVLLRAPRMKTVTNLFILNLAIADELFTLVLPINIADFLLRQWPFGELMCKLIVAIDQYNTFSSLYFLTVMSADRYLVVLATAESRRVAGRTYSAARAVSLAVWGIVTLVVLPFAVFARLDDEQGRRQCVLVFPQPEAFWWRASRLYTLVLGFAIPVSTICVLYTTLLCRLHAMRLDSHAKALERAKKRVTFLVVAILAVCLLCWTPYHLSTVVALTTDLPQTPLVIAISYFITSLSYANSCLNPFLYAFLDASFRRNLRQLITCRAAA
CHO parental Ca = counter-screen: ATP calcium response change in parental CHO cells; inhibition, % at 5.6 µM; parental CHO-K1, ATP-induced calcium, Fluo-8 fluorescence; 330,000 compounds, 0.63% hits;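 active = inhibition above that plate's mean sample inhibition plus 3 SD, cut at about 26% in these data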;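 also: 0% = ATP-challenged DMSO wells and 100% = DMSO wells without ATP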
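Assay system – parental CHO cells · Reagent – ATP stimulus · Detection – intracellular calcium via Fluo-8 no-wash fluorescent dye · Evaluation – percent inhibition of ATP-evoked calcium rise, normalized to controls · Controls – ATP wells versus no-ATP DMSO wells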
OX1R antag-2 = blocks the human orexin 1 receptor; CHO/OX1R cells, Fluo-8 calcium fluorescence, orexin A; 330,000 compounds, 0.43% hits; AID 434989; inhibition, % at 5 µM;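 active = inhibition above its plate's threshold, mean inhibition of all tested compounds on the plate plus 3 SD, cut at about 37% in these data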;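 also: 0% = orexin A challenge wells and 100% = SB-334867-A antagonist wells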
TAAR1 antag = antagonists of human TAAR1; Q96RJ0; CHO RD-HGA16 TAAR1, Fluo-8 calcium fluorescence, antagonist; inhibition, % at 3 µM; 360,000 compounds, 1.5% hits; AID 624466;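 active = inhibition above a per-plate cutoff, the mean inhibition of test compounds on that plate plus 3 SD, cut at about 49% in these data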;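 also: 0% = DMSO plus EC80 beta-PEA response and 100% = DMSO alone without agonist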
Target sequence (Q96RJ0 whole entry, looked up): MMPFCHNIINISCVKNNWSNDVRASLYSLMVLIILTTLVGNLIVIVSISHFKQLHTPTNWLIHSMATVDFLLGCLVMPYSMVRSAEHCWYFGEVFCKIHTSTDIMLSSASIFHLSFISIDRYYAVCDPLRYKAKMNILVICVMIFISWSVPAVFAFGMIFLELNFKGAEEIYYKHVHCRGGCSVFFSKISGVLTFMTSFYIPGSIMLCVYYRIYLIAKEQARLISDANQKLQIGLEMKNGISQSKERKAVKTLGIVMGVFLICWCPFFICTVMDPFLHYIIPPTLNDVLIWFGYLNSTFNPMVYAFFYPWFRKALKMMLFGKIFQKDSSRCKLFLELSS
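System: CHO RD-HGA16 cells bearing hTAAR1. Reagent: EC80 β-phenethylamine stimulus. Schedule: seeding 17-24 h prior, 75-min 37 °C, 30-min RT dye loading. Signal: Fluo-8 intracellular calcium dye fluorescence, real-time kinetic reads. Read-out: % inhibition from peak post-agonist over basal fluorescence ratio. Benchmarks: vehicle wells and EC80 agonist wells. Replicates: n of 1.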
TAAR1 ag = human TAAR1 agonism; Q96RJ0; activation, % at 3 µM; AID 624467; 360,000 compounds, 0.99% hits; CHO RD-HGA16 TAAR1, Fluo-8 calcium fluorescence; vehicle wells 0%, saturating PEA agonist 100%;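 active = activation above the mean activation of all test compounds in the run plus 3 SD, cut at about 38% in these data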
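Test system: RD-HGA16 (CHO) cells co-expressing Gα16 and hTAAR1 | Doses: Single dose, 3 µM | Schedule: 17-24 h seeding, 75 min 37 °C dye, 30 min RT | Evaluation: % activation from peak over basal fluorescence ratio, DMSO-to-PEA scaled | Technique: Kinetic Fluo-8 calcium fluorescence | Benchmarks: Low control DMSO, high control PEA (EC100)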
Starred values were filed as active, the others as inactive; . = no result given. Rows were chosen to be rich in hits. Some 4.5% of all compounds tested hit in one or more screens of this group.

SMILES	OX1R antag-1	GPR7 antag	CHO parental Ca	OX1R antag-2	TAAR1 antag	TAAR1 ag
CC1CC(C)(C)Nc2ccc(OC(=O)c3ccco3)cc21 (stereo not drawn)	69*	0	-4	-8	-15	6
CCn1c(SCC(=O)c2ccc(Cl)cc2)nnc1-c1cccs1	30	10	-3	-4	-6	15
CCCC(C)c1oc(=O)cc(O)c1C (stereo not drawn)	11	.	-12	-22	-21	3
COc1ccc(S(=O)(=O)n2ccc(-c3ccc(OCCN(C)c4ccccn4)cc3)n2)cc1	20	21*	12	0	18	8
O=C1c2ccccc2/C(=C\c2ccc(Br)nc2)N1c1ccccc1	.	.	.	.	3	2
Cc1ccccc1OCCC(=O)OCC(=O)c1c(N)n(CC(C)C)c(=O)n(C)c1=O	41	5	46*	27	29	9
O=C(O)c1cc([N+](=O)[O-])c(NCc2cccnc2)c([N+](=O)[O-])c1	76*	3	-10	-14	-1	-1
COC(=O)N(NC(=O)C(O)(CCC(C)C)CCC(C)C)c1ccccc1	11	24*	-23	-12	-1	0
C=CCc1cc(/C=C2/NC(=O)NC2=O)cc(OCC)c1O	13	3	-8	-20	0	10
O=C(NCc1ccccc1)C1=C[C@@H](c2ccccc2)C[C@@H](OCc2ccc(CO)cc2)O1	19	16	-14	-14	22	3
CCCc1cc(C(=O)N2CCCC(C(=O)c3cc(C)c(OC)c(C)c3)C2)n(C)n1 (stereo not drawn)	37*	-16	-29	-5	-26	0
COc1cc(C[C@@H](C)[C@@H](C)Cc2ccc(O)c(OC)c2)ccc1O	4	.	10	10	35	14
CCC(Sc1nc2ccsc2c(=O)n1Cc1ccc(C(=O)O)cc1)C(=O)Nc1ccc(C)c(Cl)c1 (stereo not drawn)	6	-3	31	26	58*	12
CC(C)(C)c1ccc(C(=O)N2CCC(=O)N(C(COCc3ccccc3)Cc3ccccc3)CC2)cc1 (stereo not drawn)	24	9	-20	-10	74*	15
O=C(c1ccc(NS(=O)(=O)c2cccc([N+](=O)[O-])c2)cc1)N1CCCCCC1	24	.	-10	-22	-5	4
COCC(=O)Nc1nc2ccccc2s1	17	1	-3	-17	12	4
CNC(=O)c1nnsc1S(=O)(=O)c1ccc(Cl)cc1	.	26*	.	.	25	3
CCn1c(SCC(=O)Nc2nc(C)c(C)s2)nc2cccnc21	75*	-16	-23	3	9	5
Cc1ccc(C(=O)NCC(c2ccco2)N2CCc3ccccc3C2)cc1 (stereo not drawn)	23	.	-8	-15	-11	40*
COc1cccc(CN(C)C(=O)c2ccc(OCC(=O)Nc3cccc(C(F)(F)F)c3)c(OC)c2)c1	38	.	65*	52*	67*	9
CNC(=O)/C(=C\c1ccc([N+](=O)[O-])cc1)NC(C)=O	73*	0	-6	-5	2	3
Cc1ccc(-c2cc(C(=O)Nc3cccc(S(=O)(=O)N(C)C)c3)c3ccccc3n2)o1	14	0	3	-9	58*	29
CC(=O)N1CCC(=NNc2ccc(S(N)(=O)=O)cc2[N+](=O)[O-])CC1	51	-8	2	2	-4	0
COc1ccc(C(=O)Nc2cccc(/C=C(\CCC(=O)O)c3nc4ccccc4s3)c2)cc1	22	-5	-10	-12	52*	13
Cc1ccccc1OCCOC(=O)c1ccc(S(=O)(=O)N2CCCC2)cc1	9	.	30*	11	30	4
SMILES	OX1R antag-1	GPR7 antag	CHO parental Ca	OX1R antag-2	TAAR1 antag	TAAR1 ag
Cc1ccc(NC(=O)Nc2ccc3c(c2)N(C)C(=O)CS3)cc1C	14	10	22	-5	50*	6
CC(C)(C)n1ncc2c(=O)n(Cc3cccc(Cn4cnc5c(cnn5C(C)(C)C)c4=O)c3F)cnc21	29	.	62*	64*	10	8
Cc1cccc([N+](=O)[O-])c1NC(=O)CSc1nnc2ccccn12	7	.	-10	-14	3	2
CCN1CC2=C(OC(N)=C(C#N)C2c2cccs2)/C(=C/c2cccs2)C1 (stereo not drawn)	15	-9	-30	-20	34	18
CC(C)Cc1nnc(NC(=O)CN2C(=O)NC3(CCCC3)C2=O)s1	15	.	-17	-14	-7	1
CCOC(=O)N(C)[C@H]1C[C@H]2c3cc(-c4ccccc4C)ccc3CCN2C[C@H]1[C@H](C)O	.	.	.	.	-2	3
O=C(CSc1nc(-c2ccccc2)c(-c2ccccc2)[nH]1)Nc1ccc2c(c1)OCO2	50*	-11	-16	5	-7	6
O=C(Nc1cccc(O)c1)c1noc2c1CCc1ccccc1-2	37*	6	-15	40	21	13
CC(C)(C)n1nnnc1C(c1ccccc1)N1CCN(c2ncccn2)CC1 (stereo not drawn)	.	.	.	.	13	2
O=C1C/C(=C/NCc2ccccc2)C(=O)N1	7	8	-9	-12	-8	7
O=C(NCCCCl)C1CC(=O)N(CCc2ccc(F)cc2)C1 (stereo not drawn)	10	-15	-4	-14	-2	1
CC1(C(=O)NS(=O)(=O)c2ccccc2Cl)CCN1C(=O)c1cccc2ccccc12 (stereo not drawn)	.	.	.	.	-20	2
S=C(Nc1ccc(Cl)cc1)NC1CCN(Cc2ccccc2)CC1	3	10	1	-11	21	50*
Cc1cccc(C)c1OCC(O)CN1CCc2ccccc2C1 (stereo not drawn)	12	.	-8	-29	-17	1
Cc1cc(NC(=O)CCN2CCCCC2)ccc1Br	-6	-4	-14	-30	-15	4
CCOc1ccc(Nc2cc(C)nc3c(C)cccc23)cc1	8	-3	-15	2	-5	2
O=C(Nc1ccccc1F)c1ccc([N+](=O)[O-])s1	38*	3	2	-2	13	2
S=C1NCc2cncnc2N1	.	.	.	.	0	1
CC(C)(CNC(=O)c1cccc(NS(=O)(=O)c2ccc(Br)cc2)c1)N1CCOCC1	-1	-16	-26	-40	-10	1
O=[N+]([O-])c1ccc(O)c(/C=N/Nc2ccccn2)c1	3	-2	87*	75*	73*	45*
NC(=O)CSc1n[nH]c(=O)n1CCc1ccccc1	4	1	4	-16	-12	0
COCCOC(=O)c1c(C)nc(SCC(=O)Nc2cccc3ccccc23)c(C#N)c1-c1ccco1	13	4	-29	-24	51*	2
O=C(Cn1c(C(=O)N2CCN(C3CCCCC3)CC2)cc2sccc21)c1ccccc1	11	20*	-21	-30	15	7
O=c1c2ccc(F)cc2sn1-c1ccccc1	.	.	.	.	8	49*
Cc1c(-c2nc(N)nc(Nc3ccccc3F)n2)oc2ccccc12	39*	-2	-2	-5	-8	10
